Holding throughout (assay type): functional, cell-based
Test [1] concerns MCF7. In words: Antiproliferative activity against human MCF7 cells expressing estrogen receptor after 72 hrs by MTS/PMS assay. The note with it: MCF7, 72 h. A digest of the protocol: (§1)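 Cells kept in Advanced DMEM/F12 (1:1) with non-essential amino acids, 2 mM L-glutamine, penicillin, streptomycin and 10% FBS at 37 °C, 5% CO2. Seeded at 2000/well, attached overnight. Compound added in DMSO across a concentration range (1% DMSO final) for 72 h. Viable cells read by MTS/PMS and normalized to 1% DMSO controls (100%). IC50 taken from separate triplicate experiments.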

The test system of test [2] is SK-BR-3. In words: Antiproliferative activity against human SKBR3 cells expressing HER2 after 72 hrs by MTS/PMS assay. The conditions noted are these: SK-BR-3, 72 h. A digest of the protocol:
as §1

The nature of test [3]: Antiproliferative activity against human androgen-dependent LNCaP-LN3 cells after 72 hrs by MTS/PMS assay. The note with it: LNCaP-LN3, 72 h. A digest of the protocol:
as §1

A short description of test [4]: Antiproliferative activity against human androgen-independent PC3MM2 cells after 72 hrs by MTS/PMS assay. The conditions noted are these: PC3MM2, 72 h. A digest of the protocol: as §1

Each structure is given as a SMILES string.

In ChEMBL document CHEMBL1795208 (J Med Chem, 2011) one finds IC50 data, which are given here for 45 compounds.

By IC50 is commonly meant the concentration at which inhibition is half-maximal. A lower IC50 goes with higher potency.

As for `COc1cccc(-c2cc(C(=O)Nc3cc4ccc(OC5CN(C(C)=O)C[C@@H](O)[C@H]5O)c(C)c4oc3=O)ccc2OC)c1` (some centres not stated), the half-inhibitory concentration (IC50) came out at 9.18 µM in test [1], 10.8 µM in test [2], 0.71 µM in test [3] and 2.22 µM in test [4].
With `COc1c(OC2CCN(C)CC2)ccc2cc(NC(=O)c3ccc(O)c(CC=C(C)C)c3)c(=O)oc12`, the IC50 in test [1] was determined as 1.54 µM; in test [2], 0.92 µM; in test [4], 3.53 µM.
Consider `COc1cccc(-c2cc(C(=O)Nc3cc4cc(OC)c(OS(C)(=O)=O)c(C)c4oc3=O)ccc2OC)c1`, for which the half-inhibitory concentration (IC50) in test [1], in test [2] and in test [3] was over 100 µM throughout.
Regarding `COc1cccc(-c2cc(C(=O)Nc3cc4ccc(OC5OC(C)(C)[C@H](OC)[C@@H](O)[C@H]5O)c(OC)c4oc3=O)ccc2OC)c1` (some centres not stated), the half-maximal inhibitory concentration (IC50) in test [1] is 9 µM; in test [2], 13.9 µM; in test [3], 0.11 µM; in test [4], 1.44 µM.
For `COc1cccc(-c2cc(C(=O)Nc3cc4ccc(OC5CC(C)C[C@@H](O)[C@H]5O)c(OC)c4oc3=O)ccc2OC)c1` (some centres not stated), the IC50 in test [1] turned out to be 8.52 µM; in test [2], 6.38 µM.
As to `COc1cccc(-c2cc(C(=O)Nc3cc4ccc(OC5CN(C)C[C@@H](O)[C@H]5O)c(C)c4oc3=O)ccc2OC)c1` (some centres not stated), the IC50 in test [1] was 1.85 µM; in test [2], 3.92 µM; in test [3] it was 0.59 µM; in test [4], 2.99 µM.
Take `COc1cccc(-c2cc(C(=O)Nc3cc4ccc(OP(=O)(OC)OC)c(OC)c4oc3=O)ccc2OC)c1`: the IC50 in test [1] was over 100 µM; in test [2], 18.1 µM; in test [3], 6.58 µM; in test [4], 11.5 µM.
In the same order, the values of `COc1cccc(-c2cc(C(=O)Nc3cc4ccc(OCC(O)CO)c(OC)c4oc3=O)ccc2OC)c1` (configuration not stated) are over 50 µM, over 50 µM, 0.96 µM and 1.66 µM.
For `COc1cccc(-c2cc(C(=O)Nc3cc4cc(OC)c(OC(=O)N(C)C)c(C)c4oc3=O)ccc2OC)c1`, the IC50 in test [1] came to 34.4 µM; in test [2], 6.17 µM; in test [3] it was 12.8 µM; in test [4] it was 4.04 µM.
In test [4], `CC(=O)Oc1ccc(C(=O)Nc2cc3ccc(OC4CCN(C)CC4)c(C)c3oc2=O)cc1CC=C(C)C` came in with an IC50 of 2.12 µM.
For the compound `COc1cccc(-c2cc(C(=O)Nc3cc4ccc(OC(N)=O)c(OC)c4oc3=O)ccc2OC)c1`, the half-maximal inhibitory concentration (IC50) in test [1] was 5.56 µM; in test [2], 76.8 µM; in test [3] it was 4.83 µM; in test [4], over 100 µM.
In the case of `COc1cccc(-c2cc(C(=O)Nc3cc4cc(OC)c(OC(C)=O)c(C)c4oc3=O)ccc2OC)c1`, the IC50 in test [1] was determined as 1.5 µM; in test [2] it was 5.72 µM; in test [3] it was 1.05 µM; in test [4] it was 1.69 µM.
The like results for `COc1cccc(-c2cc(C(=O)Nc3cc4cc(OC)c(OCCCN(C)C)c(C)c4oc3=O)ccc2OC)c1` were, in that order, 0.7 µM, 0.49 µM, 4.71 µM and 5.4 µM.
Take `COc1cccc(-c2cc(C(=O)Nc3cc4ccc(O[C@H]5C[C@H](O)CCO5)c(C)c4oc3=O)ccc2OC)c1`: the IC50 in test [1] was over 100 µM; in test [2], over 100 µM; in test [3], 3.11 µM; in test [4], over 100 µM.
`COc1cccc(-c2cc(C(=O)Nc3cc4ccc(O[C@@H]5C[C@H](O)CCO5)c(C)c4oc3=O)ccc2OC)c1`: the half-maximal inhibitory concentration (IC50) in test [1] came to 11.2 µM; in test [2] it was 9.28 µM; in test [3], 8.56 µM.
Turning to `COc1cccc(-c2cc(C(=O)Nc3cc4ccc(OS(=O)(=O)c5ccc(C)cc5)c(OC)c4oc3=O)ccc2OC)c1`, the IC50 was over 100 µM in test [1], over 100 µM in test [2] and 0.11 µM in test [3].
Turning to `COc1cccc(-c2cc(C(=O)Nc3cc4ccc(OCC(O)CO)c(C)c4oc3=O)ccc2OC)c1` (configuration not stated), the concentration for half-maximal inhibition (IC50) is over 50 µM in test [1], over 50 µM in test [2] and 0.19 µM in test [4].
Turning to `COc1cccc(-c2cc(C(=O)Nc3cc4cc(OC)c(OC5CC(C)C[C@@H](O)[C@H]5O)c(C)c4oc3=O)ccc2OC)c1` (some centres not stated), the IC50 in test [1] and in test [2] was over 100 µM in each case.
As for `COc1cccc(-c2cc(C(=O)Nc3cc4ccc(O[C@H]5C[C@H](O)CCO5)c(OC)c4oc3=O)ccc2OC)c1`, the IC50 in test [1] turned out to be 95.8 µM; in test [2], 8.75 µM; in test [3], 11.5 µM.
Regarding `COc1c(OC2CCN(C)CC2)ccc2cc(NC(=O)c3ccc(OC(C)=O)c(CC=C(C)C)c3)c(=O)oc12`, the concentration for half-maximal inhibition (IC50) in test [1] was found to be 1.64 µM; in test [2], 1.07 µM; in test [4], 3.98 µM.
`COc1cccc(-c2cc(C(=O)Nc3cc4ccc(O)c(C)c4oc3=O)ccc2OC)c1`: the concentration for half-maximal inhibition (IC50) amounted to 6.93 µM in test [1], 8.88 µM in test [2], 3.21 µM in test [3] and 5.36 µM in test [4].
In the case of `COc1cccc(-c2cc(C(=O)Nc3cc4cc(OC)c(OS(=O)(=O)c5ccc(C)cc5)c(C)c4oc3=O)ccc2OC)c1`, the half-inhibitory concentration (IC50) in test [1], in test [2] and in test [4] was over 100 µM each time.
As to `COc1cccc(-c2cc(C(=O)Nc3cc4ccc(OC5CC(C)(C)C[C@@H](O)[C@H]5O)c(OC)c4oc3=O)ccc2OC)c1` (some centres not stated), the results for the IC50 in test [1] and in test [2] were 1.56 µM and 3.45 µM, respectively.
Regarding `COc1cccc(-c2cc(C(=O)Nc3cc4cc(OC)c(O[C@@H]5O[C@H](CO)C[C@@H](O)[C@H]5O)c(C)c4oc3=O)ccc2OC)c1`, the IC50 is 3.37 µM in test [1], 9.45 µM in test [2], 4.66 µM in test [3] and 5.9 µM in test [4].
Take `COc1cccc(-c2cc(C(=O)Nc3cc4ccc(OC(=O)N(C)C)c(OC)c4oc3=O)ccc2OC)c1`: the IC50 is over 100 µM in test [1], over 100 µM in test [2], 15.7 µM in test [3] and 11.6 µM in test [4].
On to `Cc1c(OCCCN(C)C)ccc2cc(NC(=O)c3cc4ccccc4[nH]3)c(=O)oc12`, for which the IC50 in test [1] turned out to be 5.23 µM; in test [2], 1.13 µM; in test [4], 13.7 µM.
The compound `CO[C@H]1[C@H](OC(=O)c2ccc(C)[nH]2)[C@H](O)[C@@H](Oc2ccc3c(O)c(NC(=O)c4c[nH]c(C(=O)Nc5c(O)c6ccc(O[C@H]7OC(C)(C)[C@@H](OC)[C@H](OC(=O)c8ccc(C)[nH]8)[C@@H]7O)c(C)c6oc5=O)c4C)c(=O)oc3c2C)OC1(C)C` [COUMERMYCIN A1] gave an IC50 in test [2] of 70 µM.
For the compound `COc1cc2cc(NC(=O)c3ccc(O)c(CC=C(C)C)c3)c(=O)oc2c(C)c1OCCCN(C)C`, the figures for the IC50 in test [1], in test [2] and in test [4] were 0.8 µM, 0.39 µM and 1.38 µM, respectively.
Take `CC(C)=CCc1cc(C(=O)Nc2cc3ccc(OC4CCN(C)CC4)c(C)c3oc2=O)ccc1O`: the IC50 in test [4] was determined as 1.37 µM.
The compound `CO[C@@H]1[C@@H](OC(N)=O)[C@@H](O)[C@H](Oc2ccc3cc(NC(=O)c4ccc(O)c(CC=C(C)C)c4)c(=O)oc3c2C)OC1(C)C` displayed an IC50 in test [2] of 7.5 µM.
`CO[C@@H]1[C@@H](O)[C@@H](O)[C@H](Oc2ccc3cc(NC(=O)c4ccc(O)c(CC=C(C)C)c4)c(=O)oc3c2C)OC1(C)C`: inhibition in test [2] was half-maximal at 0.5 µM (IC50).
The same measure, in the same setting: the figure for `CO[C@@H]1[C@@H](O)[C@@H](O)[C@H](Oc2ccc3cc(NC(=O)c4cc5ccccc5[nH]4)c(=O)oc3c2C)OC1(C)C` is 0.37 µM.
Consider `COc1c(OCCCN(C)C)ccc2cc(NC(=O)c3ccc(OC(C)=O)c(CC=C(C)C)c3)c(=O)oc12`, for which the IC50 in test [1] turned out to be 2.14 µM; in test [2] it was 0.78 µM; in test [4] it was 4.59 µM.
The like results for `COc1c(OCCCN(C)C)ccc2cc(NC(=O)c3ccc(O)c(CC=C(C)C)c3)c(=O)oc12` were, in that order, 3.26 µM, 0.77 µM and 9.24 µM.
Turning to `COc1cccc(-c2cc(C(=O)Nc3cc4ccc(OC5CCC[C@@H](O)[C@H]5O)c(OC)c4oc3=O)ccc2OC)c1` (some centres not stated), the figures for the IC50 in test [1] and in test [2] were 5.46 µM and 7.44 µM, respectively.
Regarding `COc1cccc(-c2cc(C(=O)Nc3cc4ccc(OS(C)(=O)=O)c(OC)c4oc3=O)ccc2OC)c1`, the values for the IC50 in test [1], in test [2] and in test [3] were over 100 µM, over 100 µM and 0.87 µM, respectively.
On to `COc1cccc(-c2cc(C(=O)Nc3cc4ccc(O[C@H]5OCC[C@H]5O)c(C)c4oc3=O)ccc2OC)c1`, for which the IC50 is over 100 µM in test [1], over 100 µM in test [2] and 5.34 µM in test [3].
As to `COc1cccc(-c2cc(C(=O)Nc3cc4cc(OC)c(OC5CCC[C@@H](O)[C@H]5O)c(C)c4oc3=O)ccc2OC)c1` (some centres not stated), the IC50 in test [1] came out at 10.1 µM; in test [2], 8.18 µM.
In the case of `COc1cccc(-c2cc(C(=O)Nc3cc4cc(OC)c(OC5CC(C)(C)C[C@@H](O)[C@H]5O)c(C)c4oc3=O)ccc2OC)c1` (some centres not stated), the IC50 in test [1] and in test [2] was over 100 µM throughout.
In test [4], `CC(=O)Oc1ccc(C(=O)Nc2cc3ccc(OCCCN(C)C)c(C)c3oc2=O)cc1CC=C(C)C` displayed a half-inhibitory concentration (IC50) of 1.42 µM.
On to `CC(C)=CCc1cc(C(=O)Nc2cc3ccc(OCCCN(C)C)c(C)c3oc2=O)ccc1O`, for which, in test [4], the 50% inhibitory concentration (IC50) stood at 1.81 µM.
As for `COc1cccc(-c2cc(C(=O)Nc3cc4ccc(OC5OC(C)(C)[C@H](OC)[C@@H](O)[C@H]5O)c(C)c4oc3=O)ccc2OC)c1` (some centres not stated), the IC50 was determined as 18.7 µM in test [1] and 7.5 µM in test [2].
For the compound `COc1cccc(-c2cc(C(=O)Nc3cc4cc(OC)c(OCC(O)CO)c(C)c4oc3=O)ccc2OC)c1` (configuration not stated), the half-maximal inhibitory concentration (IC50) was determined as 20.5 µM in test [1] and 19.4 µM in test [2].
For `COc1cc2cc(NC(=O)c3ccc(OC(C)=O)c(CC=C(C)C)c3)c(=O)oc2c(C)c1OC1CCN(C)CC1`, the concentration for half-maximal inhibition (IC50) in test [1] amounted to 0.58 µM; in test [2] it was 0.42 µM; in test [4], 1.41 µM.
In test [2], `CO[C@@H]1[C@@H](O)[C@@H](O)[C@H](Oc2ccc3cc(NC(=O)CCCCC(=O)Nc4cc5ccc(O[C@H]6OC(C)(C)[C@@H](OC)[C@H](O)[C@@H]6O)cc5oc4=O)c(=O)oc3c2C)OC1(C)C` registered a half-inhibitory concentration (IC50) of 2 µM.
